From PMC2193645 (The Journal of Experimental Medicine, 1999)

Tests used:
[1] = system: 3.L2tg thymocytes; assay: Three-color FACS of thymocytes from APLtg × 3.L2tg mice; type: in vivo, mouse; conditions: for Interpretation: effect on thymic selection of 3.L2tg T cells: ligand expressed in thymus as mHEL epitope tag, in words
[2] = system: mature 3.L2 T cells; conditions: B cell apoptosis assay; cited from earlier work
[3] = system: mature 3.L2 T cells; conditions: cited from earlier work; for Effect on mature T cells: ligand class in words
[4] = system: splenocytes from APLtg × 3.L2tg mice; assay: Primary T cell proliferation of naive splenocytes to Hb; type: cell-based, mouse; conditions: in words
How it was run: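 Naive splenocytes from APLtg × 3.L2tg mice or 3.L2tg controls were plated at 5 × 10^5/well with increasing Hb(64–76) peptide concentrations for 48 h. They were then pulsed with 0.4 μCi [3H]TdR for 18 h, harvested and counted. Read-out was mean cpm of triplicate wells per peptide dose, and curves were averaged across several experiments.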

[5] = system: 3.L2 TCR; conditions: cited from earlier work; for Half-life: longevity of the 3.L2 TCR–APL complex; for Half-life / Kd: BIAcore; for Kd: read-out: K D k off/k on, kinetic
[6] = system: QC85.5 hybridoma; assay: T cell hybridoma assay; type: cell-based, mouse; conditions: IL-2 production; in words
How it was run: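 Increasing numbers of splenocytes from transgenic mice were cultured 24 h with QC85.5 hybridoma cells. QC85.5 was raised by immunizing CE/J mice with a position-72 altered Hb peptide, subcloned twice, and recognizes several position-72 variants. IL-2 in supernatant was measured by CTLL-2 proliferation and plotted as CTLL-2 cpm against splenocytes per well. Each point is the mean of triplicate wells.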

[7] = system: 3.L2.12 hybridoma; conditions: cited from earlier work

| Substance | Interpretation: effect on thymic selection of 3.L2tg T cells [1] | Relative activity [2] | Effect on mature T cells [3] | Response of naive 3.L2tg splenocytes to Hb(64–76) on the selecting background [4] | Half-life [5] [s] | Kd [5] [µM] | Stimulation of QC85.5 hybridoma by peptide [6] | Increase in percentage of CD4-SP cells with high levels of the 3.L2 TCR over 3.L2tg control ([1]; P < 0.01) [%] | Binding to the 3.L2 TCR in BIAcore experiments ([5]; in words) | Fold less active than N72(wt) [3] [fold] | Reduction of 3.L2.12 stimulation by peptide [7] [fold] |
| --- | --- | --- | --- | --- | --- | --- | --- | --- | --- | --- | --- |
| Hb(64–76) N72E [Ligand E72] | no effect on 3.L2tg T cell development | none | no effect on mature T cells | – | – | – | – | – | – | – | – |
| Hb(64–76) N72I [Ligand I72] | complete negative selection | 0.006 | an antagonist | tolerant to Hb(64–76) | 2.3 to 3.4 | 10 to 20 | – | – | – | – | – |
| Hb(64–76) N72A [Ligand A72] | modest negative selection | 0.0007 | a weaker antagonist | – | <2 | – | produce IL-2 | – | – | – | – |
| GKKVITAFQEGLK [Ligand Q72, Hb(64–76) N72Q] | enhance the positive selection | none | no effect on mature 3.L2 T cells | – | – | – | stimulated most strongly | 12 | no binding can be detected | – | – |
| GKKVITAFNEGLK [N72(wt), Hb(64–76)] | complete negative selection | 100 | the strongest agonist | tolerant to Hb(64–76) | 10.8 | 12 | produce IL-2 | – | – | – | – |
| Hb(64–76) N72T [Ligand T72] | identical effect | 2 | a weaker agonist | tolerant to Hb(64–76) | 5.1 | 9.9 | produce IL-2 | – | – | 50 | 50 |
